Data from ChEMBL document CHEMBL4229460, “Design and biological evaluation of novel hybrids of 1, 5-diarylpyrazole and Chrysin for selective COX-2 inhibition” (Bioorg Med Chem, 2018).

What was measured:
[1] = biological target: Prostaglandin G/H synthase 1 (Homo sapiens, UniProt P23219); experiment: Inhibition of COX1 (unknown origin) using arachidonic acid as substrate pretreated for 10 mins followed by substrate addition and measured after 2 mins by ELISA; assay type: ADME
[2] = biological target: T1, Prostaglandin G/H synthase 2 (Homo sapiens, UniProt P35354); experiment: Inhibition of COX2 (unknown origin) using arachidonic acid as substrate pretreated for 10 mins followed by substrate addition and measured after 2 mins by ELISA
T1 sequence (P35354 whole entry): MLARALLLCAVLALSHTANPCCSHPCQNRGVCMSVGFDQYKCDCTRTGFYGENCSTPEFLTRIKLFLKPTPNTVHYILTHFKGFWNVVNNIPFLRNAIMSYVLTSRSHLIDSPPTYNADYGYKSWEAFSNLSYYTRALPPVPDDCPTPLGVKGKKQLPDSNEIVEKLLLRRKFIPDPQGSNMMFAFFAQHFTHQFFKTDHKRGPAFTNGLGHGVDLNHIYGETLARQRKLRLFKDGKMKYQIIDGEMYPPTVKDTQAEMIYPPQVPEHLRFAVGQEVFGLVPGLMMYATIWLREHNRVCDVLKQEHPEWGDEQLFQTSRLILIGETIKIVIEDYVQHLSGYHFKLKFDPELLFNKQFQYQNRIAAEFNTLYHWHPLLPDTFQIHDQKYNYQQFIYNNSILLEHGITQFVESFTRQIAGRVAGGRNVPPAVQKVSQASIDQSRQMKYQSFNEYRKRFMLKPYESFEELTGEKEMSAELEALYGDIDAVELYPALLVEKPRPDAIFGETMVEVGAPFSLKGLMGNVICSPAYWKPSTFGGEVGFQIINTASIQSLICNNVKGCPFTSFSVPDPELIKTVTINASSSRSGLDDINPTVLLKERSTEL

Homo sapiens = species on record: Homo sapiens; experiment: Selectivity index, ratio of IC50 for COX1 (unknown origin) to ratio of IC50 for COX2 (unknown origin)
Summary of the method: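 Enzyme ELISA kit: COX-1 or COX-2 preincubated with compound at 0, 1, 10 or 100 μM for 10 min at 37 °C in 0.1 M Tris-HCl pH 8.0, 5 mM EDTA, 2 mM phenol, 1 μM heme. Started with 100 μM arachidonic acid for 2 min at 37 °C, stopped with 1 M HCl. PGH₂ reduced by stannous chloride; PGF2α read by enzyme immunoassay at 450 nm. Index taken as the ratio of the COX IC50 values.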

MCF7 = experiment: Antiproliferative activity against human MCF7 cells after 48 hrs by MTT assay; assay type: functional, cell-based; settings: MCF7, 48 h
B16-F10 = experiment: Antiproliferative activity against mouse B16F10 cells after 48 hrs by MTT assay; assay type: functional, cell-based; settings: B16-F10, 48 h
Summary of the method: (§1)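 Cells kept in DMEM with 10% FBS, penicillin/streptomycin, 37 °C, 5% CO₂. Seeded at 5 × 10⁴ cells/well and allowed to adhere 12 h. Exposed to 0, 0.1, 1, 10 and 100 μM (final) for 48 h. Viability read by MTT reduction at OD 570 nm with 630 nm reference. IC50 reported as mean ± SD of three independent experiments.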

A549 = experiment: Antiproliferative activity against human A549 cells after 48 hrs by MTT assay; assay type: functional, cell-based; settings: A549, 48 h; summary of the method: as §1
HeLa = experiment: Antiproliferative activity against human HeLa cells after 48 hrs by MTT assay; assay type: functional, cell-based
HEK-293T = experiment: Cytotoxicity against human 293T cells after 48 hrs by MTT assay; assay type: cell-based

Sequence of Prostaglandin G/H synthase 1 (P23219 whole entry): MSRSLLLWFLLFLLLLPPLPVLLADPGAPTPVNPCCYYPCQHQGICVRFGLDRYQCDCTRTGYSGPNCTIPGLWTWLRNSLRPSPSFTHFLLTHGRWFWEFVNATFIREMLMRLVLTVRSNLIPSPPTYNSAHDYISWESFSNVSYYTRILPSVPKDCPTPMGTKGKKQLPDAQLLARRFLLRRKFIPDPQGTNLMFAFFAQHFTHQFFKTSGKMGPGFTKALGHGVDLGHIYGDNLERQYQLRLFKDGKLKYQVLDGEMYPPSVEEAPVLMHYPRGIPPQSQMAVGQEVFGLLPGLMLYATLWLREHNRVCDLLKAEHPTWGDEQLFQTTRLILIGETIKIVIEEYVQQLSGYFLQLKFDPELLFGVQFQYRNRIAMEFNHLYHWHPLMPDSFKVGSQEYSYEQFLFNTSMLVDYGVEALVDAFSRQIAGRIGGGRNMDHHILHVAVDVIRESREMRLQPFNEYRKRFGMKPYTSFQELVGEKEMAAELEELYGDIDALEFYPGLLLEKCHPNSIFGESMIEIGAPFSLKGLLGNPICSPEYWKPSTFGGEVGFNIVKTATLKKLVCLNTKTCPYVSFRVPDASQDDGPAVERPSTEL

Row | IC50 [1] [µM] | IC50 [2] [µM] | Ratio IC50 (Homo sapiens) | IC50 (MCF7) [µM] | IC50 (B16-F10) [µM] | IC50 (A549) [µM] | IC50 (HeLa) [µM] | Compound | IC50 (HEK-293T) [µM]
1 | 25.5 | 1.21 | 21 | 5.12 | 6.92 | 13.6 | 13.6 | COc1cccc(-c2cc(COC(=O)COc3cc(O)c4c(=O)cc(-c5ccccc5)oc4c3)nn2-c2ccccc2)c1 | 317
2 | 43.2 | 3.53 | 12.2 | 9.02 | 10.8 | 40.2 | 2.81 | O=C(COc1cc(O)c2c(=O)cc(-c3ccccc3)oc2c1)OCc1cc(-c2cccc(F)c2)n(-c2ccccc2)n1 | 197
3 | 45 | 0.93 | 48.4 | 5.43 | 2.59 | 4.49 | 4.78 | Cc1ccc(-c2cc(COC(=O)COc3cc(O)c4c(=O)cc(-c5ccccc5)oc4c3)nn2-c2ccccc2)cc1 | 315
4 | > 50 | 1.41 | > 35 | 47 | 15.6 | > 100 | 1.65 | O=C(COc1cc(O)c2c(=O)cc(-c3ccccc3)oc2c1)OCc1cc(-c2ccc(Cl)cc2)n(-c2ccccc2)n1 | 227
5 | 39.1 | 1.36 | 28.7 | 10.8 | 2.85 | > 100 | 1.95 | Cc1cccc(-c2cc(COC(=O)COc3cc(O)c4c(=O)cc(-c5ccccc5)oc4c3)nn2-c2ccccc2)c1 | 316
6 | 40.9 | 1.44 | 28.4 | 7.86 | 17.6 | 4.69 | 12.4 | Cc1ccc(-c2cc(COC(=O)COc3cc(O)c4c(=O)cc(-c5ccccc5)oc4c3)nn2-c2ccc(Cl)cc2)cc1 | 222
7 | > 50 | 2.12 | > 23 | > 100 | 20.8 | 3.68 | 2.67 | Cc1ccc(-n2nc(COC(=O)COc3cc(O)c4c(=O)cc(-c5ccccc5)oc4c3)cc2-c2ccc(Cl)cc2)cc1 | 299

The remaining lines, values behind:

Row | Compound | IC50 [1] [µM] | IC50 [2] [µM] | Ratio IC50 (Homo sapiens) | IC50 (MCF7) [µM] | IC50 (B16-F10) [µM] | IC50 (A549) [µM] | IC50 (HeLa) [µM] | IC50 (HEK-293T) [µM]
8 | Cc1cccc(-c2cc(COC(=O)COc3cc(O)c4c(=O)cc(-c5ccccc5)oc4c3)nn2-c2ccc(Cl)cc2)c1 | 27.6 | 1.77 | 15.6 | 23.4 | 4.95 | 32.1 | 4.06 | 162
9 | Cc1ccc(-c2cc(C(F)(F)F)nn2-c2ccc(S(N)(=O)=O)cc2)cc1 [CELECOXIB] |  |  |  | 26.8 | 19.2 | 16.1 | 15.7 | 225
10 | Cc1ccc(-n2nc(COC(=O)COc3cc(O)c4c(=O)cc(-c5ccccc5)oc4c3)cc2-c2cccc(Cl)c2)cc1 | 49.6 | 4.8 | 10.3 | 22 | 3.85 | 8.17 | 25.5 | 161
11 | Cc1ccc(-n2nc(COC(=O)COc3cc(O)c4c(=O)cc(-c5ccccc5)oc4c3)cc2-c2ccc(C(F)(F)F)cc2)cc1 | 29.7 | 5.02 | 5.92 | 6.21 | 7.44 | 5.07 | 4.32 | 212
12 | O=C(COc1cc(O)c2c(=O)cc(-c3ccccc3)oc2c1)OCc1cc(-c2cccc(C(F)(F)F)c2)n(-c2ccccc2)n1 | 41.1 | 4.79 | 8.58 | 8.01 | 6.53 | 6.68 | 4.33 | 271
13 | O=c1cc(-c2ccccc2)oc2cc(O)cc(O)c12 [CHRYSIN] |  |  |  | 25.7 | 17.4 | 47.8 | 25.1 | 319
